“Also recorded” adds a separate entry of the source.

One data set relates to A172 human glioblastoma. In words: Cellular cholesterol efflux in A172 human cells. It counts as cell-based. As to conditions: 4 hours. An outline of the steps:
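A172 human glioblastoma cells were grown in DMEM with 10% FBS and antibiotics, then labelled with ³H‑cholesterol. Efflux ran in serum‑free medium with 0.2% BSA, 5 μmol/L T0901317 and 5 μmol/L 9‑cis‑retinoic acid, with or without 10 μmol/L probucol. Acceptor was human apoA‑I or test peptide at 20 μg/mL, or a molar dose series, for 4 h. n=4–5; mean±SD.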

In data set [1] the test system is mouse peritoneal macrophages. In words: Cellular cholesterol efflux in mouse peritoneal macrophages. It counts as cell-based. As to conditions: 20 μg/mL, 4 hours, n=4 to 5. The essentials:
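Peritoneal macrophages taken from mice injected i.p. with 2 mL 2.9% thioglycollate 90 h earlier, and selected as cells adherent after 2 h. Cells were labelled with ³H-cholesterol and kept in serum-free medium with 0.2% BSA. Efflux to 20 μg/mL acceptor was measured over 4 h.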

For data set [2], the system named is human monocyte‐derived macrophages. In words: Cellular cholesterol efflux in human monocyte-derived macrophages. It counts as cell-based. As to conditions: 20 μg/mL, 4 hours, n=4 to 5. An outline of the steps: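 Human peripheral blood monocyte-derived macrophages isolated by Lymphoprep gradient. Cells were radiolabelled with ³H-cholesterol and kept in serum-free medium containing 0.2% BSA. Efflux to 20 μg/mL acceptor (apoA-I or test peptide) or no acceptor was measured over 4 h.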

The target in data set [3] is T1, ABCA1 (Homo sapiens, UniProt O95477). In words: Cholesterol efflux in COS-7 cells transiently transfected with human ABCA1 cDNA. It counts as cell-based. As to conditions: 20 μg/mL, 4 hours, n=6 to 7. An outline of the steps:
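COS‑7 cells were kept in DMEM with 10% FBS and antibiotics and seeded at 80–90% confluence. They were transfected by lipofection with human ABCA1 cDNA in pcDNA3.1 (with ABCG1 in pEdsRed‑N1), or with mock vector. Cells were then ³H‑cholesterol labelled, and efflux was measured in serum‑free medium with 0.2% BSA.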

The target in data set [4] is T1, ABCA1. Put plainly: Cholesterol efflux in CHO-ldlA7 cells transfected with human ABCA1 cDNA. It is filed as cell-based. As to conditions: 20 μg/mL, 4 hours, n=6. An outline of the steps: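 CHO-ldlA7 cells seeded at 80–90% confluence were transiently transfected (Lipofectamine 2000) with human ABCA1 cDNA in pcDNA3.1 or with empty vector (mock). Cells were labelled with ³H-cholesterol in serum-free medium with 0.2% BSA. Efflux over 4 h was measured with or without 20 μg/mL human apoA-I or test peptide; n=6.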

The subject of data set [5] is monocyte‐derived macrophages from an ABCA1‐deficient Tangier disease patient. It counts as cell-based, human. As to conditions: 20 μg/mL, 4 hours, n=4. An outline of the steps:
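Peripheral blood monocyte‑derived macrophages came from a healthy volunteer and a Tangier disease patient, with ethics approval and written consent. Cells were isolated by Lymphoprep density separation and labelled with ³H‑cholesterol. Efflux was run in serum‑free 0.2% BSA medium with or without 20 μg/mL human apoA‑I or test peptide for 4 h. n=4; mean±SD.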

Data set [6] deals with T1, ABCA1. Put plainly: Probucol-inhibitable, ABCA1-specific cholesterol efflux in A172 cells. It is filed as cell-based. As to conditions: probucol 10 μmol/L. An outline of the steps:
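A172 glioblastoma cells, labelled with ³H-cholesterol, were held in serum-free 0.2% BSA medium with 5 μmol/L T0901317 and 5 μmol/L 9-cis-retinoic acid. Cells were exposed for 4 h to 20 μg/mL acceptor, with or without 10 μmol/L probucol. ABCA1-dependent efflux was taken as the probucol-inhibitable fraction.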

Another data set relates to human erythrocytes. Put plainly: Hemolysis assay. It is filed as cell-based. As to conditions: 1% human erythrocytes in PBS, 10 minutes at 37°C; up to 1.0 mg/mL; OD 540 nm. The essentials:
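Erythrocytes from EDTA blood of 4 human donors, washed 3 times in PBS to remove plasma and buffy coat. A 1% suspension in PBS was incubated with or without test peptide for 10 min at 37°C. Hemoglobin in the supernatant was read at 540 nm and expressed as percentage of Triton X-100 lysis; mean±SD.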

Data set [7] can be described thus: Size analysis of HDL interacting with FAMP. As to conditions: human HDL 2.22 mg/mL, 60 minutes at 37°C; 50, 250, 500 μg/mL FAMP5. An outline of the steps: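 Human HDL, adjusted to 2.22 mg/mL in saline containing 0.1% EDTA (pH 7.4), was incubated with 50, 250 or 500 μg/mL test peptide for 60 min at 37°C. Samples were run on nondenaturing 5–20% gradient polyacrylamide gel in Tris-glycine (pH 7.5) for 3 h at 20 mA on ice, then stained with Coomassie R-250.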

Data set [8] relates to apoE−/− mice fed a high‐fat diet. In words: Aortic atherosclerotic lesion formation, 16-week treatment. As to conditions: high-dose 50 mg/kg i.p. 3 times per week, 16 weeks; Oil Red O; mean±SD; P<0.01 vs scrambled. It counts as in vivo. The essentials: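 Male apoE−/− mice, bought at six weeks, fed a high-fat diet (0.5% cholesterol, 10% fat) and dosed i.p. 3 times per week for 16 weeks: test peptide at 10 or 50 mg/kg per day, or scrambled peptide. Whole aortas were then stained with Oil Red O. Lesion area was scored by image analysis as percentage of aorta from ascending aorta to abdominal bifurcation.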

For the next data set, the system named is apoE‐deficient mice. In words: Plasma lipid profiles by enzymatic assay, 16-week treatment. It counts as in vivo. As to conditions: 16 weeks; for HDL Cholesterol / Total Cholesterol / Triglyceride: 3 times a week, high-fat-fed apoE-deficient mice, mean±SD. The essentials: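 Overnight-fasting plasma taken after 16 weeks from 19 of 23 high-fat-fed apoE−/− mice. Dosing was i.p. 3 times weekly with scrambled peptide or test peptide at 10 or 50 mg/kg per day. Total cholesterol, triglyceride and HDL cholesterol were measured by enzymatic assay; mean±SD.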

The test system of another data set is RAW264 macrophages. Put plainly: Ex vivo cholesterol efflux mediated by plasma HDL of treated mice. It counts as in vivo. As to conditions: high-dose 50 mg/kg, 16 weeks; apoB-depleted plasma, 8Br-cAMP-treated RAW264 macrophages. An outline of the steps: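 Plasma collected after 16 weeks of i.p. treatment of high-fat-fed apoE−/− mice. ApoB-depleted plasma served as acceptor for ³H-cholesterol-labelled RAW264 macrophages. Macrophages were pretreated with 0.3 mmol/L 8Br-cAMP and kept in serum-free medium with 0.2% BSA.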

Another data set concerns C‐reactive protein (CRP). In words: Plasma high-sensitive CRP by ELISA. It counts as in vivo. As to conditions: low (10 mg/kg) and high (50 mg/kg) doses, 16 weeks, apoE−/− mice. An outline of the steps: (§1)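 Overnight-fasted plasma collected from high-fat-fed apoE−/− mice after 16 weeks of i.p. dosing 3 times weekly (10 or 50 mg/kg per day, or scrambled peptide). High-sensitivity CRP and MCP-1 were quantified with commercial ELISA kits.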

Data set [9] relates to monocyte chemoattractant protein‐1 (MCP‐1). Put plainly: Plasma MCP-1 by ELISA. It counts as in vivo. As to conditions: high dose (50 mg/kg), 16 weeks, apoE−/− mice. The essentials:
as §1

Where [10] appears, read: high-dose 50 mg/kg per day i.p., n=7.
Where [11] appears, read: low-dose 10 mg/kg per day i.p., n=5.

T1 sequence (O95477 whole entry): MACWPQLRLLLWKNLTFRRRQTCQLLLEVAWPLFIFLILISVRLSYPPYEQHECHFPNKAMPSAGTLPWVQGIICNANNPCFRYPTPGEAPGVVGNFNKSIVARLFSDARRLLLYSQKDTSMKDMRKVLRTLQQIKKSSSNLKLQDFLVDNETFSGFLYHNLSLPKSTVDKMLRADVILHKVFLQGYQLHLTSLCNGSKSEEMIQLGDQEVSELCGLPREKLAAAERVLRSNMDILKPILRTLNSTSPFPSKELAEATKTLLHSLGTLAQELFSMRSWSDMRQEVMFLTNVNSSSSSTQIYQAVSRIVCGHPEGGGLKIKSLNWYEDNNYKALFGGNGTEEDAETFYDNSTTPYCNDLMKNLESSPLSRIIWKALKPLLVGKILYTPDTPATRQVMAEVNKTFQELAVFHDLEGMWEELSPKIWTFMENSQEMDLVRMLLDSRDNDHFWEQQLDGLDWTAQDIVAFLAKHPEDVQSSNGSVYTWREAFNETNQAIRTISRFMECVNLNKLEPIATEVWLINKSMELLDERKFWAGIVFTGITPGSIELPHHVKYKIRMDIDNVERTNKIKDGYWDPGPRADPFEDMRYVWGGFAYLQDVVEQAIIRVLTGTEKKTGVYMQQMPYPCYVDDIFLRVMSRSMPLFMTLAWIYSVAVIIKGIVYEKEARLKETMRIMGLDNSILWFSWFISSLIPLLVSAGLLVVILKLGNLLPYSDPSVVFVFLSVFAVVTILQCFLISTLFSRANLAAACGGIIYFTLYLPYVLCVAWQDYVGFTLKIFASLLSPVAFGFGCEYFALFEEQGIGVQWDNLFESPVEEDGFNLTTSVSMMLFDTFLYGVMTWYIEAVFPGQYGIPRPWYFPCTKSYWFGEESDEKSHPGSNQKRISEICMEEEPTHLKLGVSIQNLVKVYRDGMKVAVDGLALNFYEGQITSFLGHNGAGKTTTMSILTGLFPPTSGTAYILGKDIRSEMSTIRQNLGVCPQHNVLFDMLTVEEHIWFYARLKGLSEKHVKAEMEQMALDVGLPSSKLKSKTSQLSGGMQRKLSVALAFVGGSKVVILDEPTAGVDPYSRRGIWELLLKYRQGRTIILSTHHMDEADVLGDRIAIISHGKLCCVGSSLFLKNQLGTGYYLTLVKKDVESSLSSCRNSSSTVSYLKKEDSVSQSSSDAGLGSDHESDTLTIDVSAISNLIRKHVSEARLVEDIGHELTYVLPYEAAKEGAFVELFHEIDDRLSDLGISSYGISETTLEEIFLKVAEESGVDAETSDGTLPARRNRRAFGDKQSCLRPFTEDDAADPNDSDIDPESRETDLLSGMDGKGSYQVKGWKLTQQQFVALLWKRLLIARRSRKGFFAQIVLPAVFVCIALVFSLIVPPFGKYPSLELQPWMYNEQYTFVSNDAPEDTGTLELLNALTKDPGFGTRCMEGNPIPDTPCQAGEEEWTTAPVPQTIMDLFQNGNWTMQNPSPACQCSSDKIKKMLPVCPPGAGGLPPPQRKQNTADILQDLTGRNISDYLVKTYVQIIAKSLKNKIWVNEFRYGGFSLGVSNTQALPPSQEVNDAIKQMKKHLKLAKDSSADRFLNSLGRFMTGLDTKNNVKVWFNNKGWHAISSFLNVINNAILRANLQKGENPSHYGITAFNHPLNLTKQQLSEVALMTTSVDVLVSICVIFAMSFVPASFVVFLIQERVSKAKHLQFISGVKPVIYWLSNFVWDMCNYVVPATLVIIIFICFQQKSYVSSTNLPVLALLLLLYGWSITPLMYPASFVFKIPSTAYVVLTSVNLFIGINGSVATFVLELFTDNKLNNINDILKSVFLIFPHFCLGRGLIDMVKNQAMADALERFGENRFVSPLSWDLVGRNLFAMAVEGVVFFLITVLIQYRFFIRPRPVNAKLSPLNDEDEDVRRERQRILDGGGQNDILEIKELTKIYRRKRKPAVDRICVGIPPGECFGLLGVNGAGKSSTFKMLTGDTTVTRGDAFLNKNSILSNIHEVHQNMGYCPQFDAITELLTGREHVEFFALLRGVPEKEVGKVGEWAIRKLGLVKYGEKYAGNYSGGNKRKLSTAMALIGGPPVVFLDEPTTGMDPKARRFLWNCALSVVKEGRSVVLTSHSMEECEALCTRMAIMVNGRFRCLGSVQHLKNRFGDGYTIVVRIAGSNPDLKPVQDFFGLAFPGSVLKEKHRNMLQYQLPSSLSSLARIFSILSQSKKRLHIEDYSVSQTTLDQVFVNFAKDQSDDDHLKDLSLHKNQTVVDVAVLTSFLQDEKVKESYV

Regarding H-ALEHLFTLYEKALKALEDLLKKLL-OH [FAMP5], in the data set on A172 human glioblastoma (A172 cells, presence or absence of 5 μmol/L T0901317 or 9-cis-retinoic acid, n=4), the “dose dependence of cholesterol efflux on a molar basis” value is recorded as “dose‐dependent induction of cholesterol efflux with saturation effects”. In addition, in the data set with A172 human glioblastoma (A172 cells, 20 μg/mL, n=5), the “cellular cholesterol efflux: differences of terminal end modifications” value is “no influence by the modification of terminal ends”. In addition, in the data set with A172 human glioblastoma (probucol 10 μmol/L, 20 μg/mL), the “effect of ABCA1 inactivation (probucol) on peptide-mediated cholesterol efflux” value was “drastically inhibited; also recorded: not completely abolished”. In addition, the cholesterol efflux entry in data set [1] and in data set [2] was “induced cholesterol efflux significantly more than human apoA‐I” each time. Also, the “cholesterol efflux after transient transfection with ABCA1 cDNA vs mock” value on ABCA1 [3] and at ABCA1 [4] was “significantly upregulated” each time. Also, in data set [5], the “cholesterol efflux in Tangier disease macrophages vs healthy subject” value is “suppressed”. Besides, on ABCA1 [6], the “percentage of probucol‐inhibitable, ABCA1‐specific cholesterol efflux” value is on record as “significantly higher than that in L‐4F; also recorded: significantly lower than human apoA‐I”. In addition, the “red cell hemolysis (percentage of the Triton X‐100 lysis)” value in the data set on human erythrocytes was “only limited effects”. Moreover, in [7], the “HDL particle size on polyacrylamide gel electrophoresis” value is listed as “generated pre‐β1 HDL‐like small particles”. The “relative surface area of aortic plaque lesions” value in data set [8] was 16.2±5.0%. For the same substance, the “HDL Cholesterol” value in the data set on apoE‐deficient mice (setting [10]) came out at 12.6 ± 3.7 mg/dL; in the data set on apoE‐deficient mice (setting [11]) it was 16.6 ± 4.8 mg/dL. The entries for the “Total Cholesterol” value in the data set on apoE‐deficient mice (setting [10]) and in the data set with apoE‐deficient mice (setting [11]) were 1439.5 ± 271.5 mg/dL and 1532.8 ± 589.6 mg/dL, respectively. In addition, the values for the Triglyceride in the data set with apoE‐deficient mice (setting [10]) and in the data set on apoE‐deficient mice (setting [11]) were 102.7 ± 18.3 mg/dL and 120.0 ± 41.6 mg/dL, respectively. For the same substance, the “effect on plasma total cholesterol, triglyceride, and HDL cholesterol levels” value in the data set on apoE‐deficient mice (low and high doses, enzymatic assay) is on record as “no significant effects”. The “ex vivo cholesterol efflux mediated by HDL of treated mice” value in the data set with RAW264 macrophages is reported as “significant increase”. For the same substance, the “plasma high‐sensitive CRP levels” value in the data set on C‐reactive protein (CRP) is “equally suppressed”. In addition, the “plasma MCP‐1 levels” value in data set [9] is “significantly reduced”.
